Test results from ChEMBL document CHEMBL3797186, “Single Residue Substitutions That Confer Voltage-Gated Sodium Ion Channel Subtype Selectivity in the NaV1.7 Inhibitory Peptide GpTx-1” (J Med Chem, 2016).
Positions of bridges follow the written chain, without caps; N, C: chain ends. Non-standard residues stand in square brackets, D forms with d. Residues, ends and D or L forms follow the SMILES beside them. 1Nal = N[C@@H](Cc1cccc2ccccc12)C(=O)O

Key:
[1] = target: Sodium channel protein type 5 subunit alpha (Homo sapiens, UniProt Q14524); test: Inhibition of human Nav1.5 expressed in HEK293 cells assessed as inward peak current by ion-works quattro patch clamp electrophysiology method; format: cell-based
In short: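 Stable HEK293 line expressing human NaV1.5, recorded by population patch clamp on the IonWorks Quattro.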

[2] = target: Sodium channel protein type 9 subunit alpha (Homo sapiens, UniProt Q15858); test: Inhibition of human Nav1.7 expressed in HEK293 cells assessed as inward peak current by ion-works quattro patch clamp electrophysiology method; format: cell-based
Sequence of Sodium channel protein type 9 subunit alpha (Q15858 whole entry): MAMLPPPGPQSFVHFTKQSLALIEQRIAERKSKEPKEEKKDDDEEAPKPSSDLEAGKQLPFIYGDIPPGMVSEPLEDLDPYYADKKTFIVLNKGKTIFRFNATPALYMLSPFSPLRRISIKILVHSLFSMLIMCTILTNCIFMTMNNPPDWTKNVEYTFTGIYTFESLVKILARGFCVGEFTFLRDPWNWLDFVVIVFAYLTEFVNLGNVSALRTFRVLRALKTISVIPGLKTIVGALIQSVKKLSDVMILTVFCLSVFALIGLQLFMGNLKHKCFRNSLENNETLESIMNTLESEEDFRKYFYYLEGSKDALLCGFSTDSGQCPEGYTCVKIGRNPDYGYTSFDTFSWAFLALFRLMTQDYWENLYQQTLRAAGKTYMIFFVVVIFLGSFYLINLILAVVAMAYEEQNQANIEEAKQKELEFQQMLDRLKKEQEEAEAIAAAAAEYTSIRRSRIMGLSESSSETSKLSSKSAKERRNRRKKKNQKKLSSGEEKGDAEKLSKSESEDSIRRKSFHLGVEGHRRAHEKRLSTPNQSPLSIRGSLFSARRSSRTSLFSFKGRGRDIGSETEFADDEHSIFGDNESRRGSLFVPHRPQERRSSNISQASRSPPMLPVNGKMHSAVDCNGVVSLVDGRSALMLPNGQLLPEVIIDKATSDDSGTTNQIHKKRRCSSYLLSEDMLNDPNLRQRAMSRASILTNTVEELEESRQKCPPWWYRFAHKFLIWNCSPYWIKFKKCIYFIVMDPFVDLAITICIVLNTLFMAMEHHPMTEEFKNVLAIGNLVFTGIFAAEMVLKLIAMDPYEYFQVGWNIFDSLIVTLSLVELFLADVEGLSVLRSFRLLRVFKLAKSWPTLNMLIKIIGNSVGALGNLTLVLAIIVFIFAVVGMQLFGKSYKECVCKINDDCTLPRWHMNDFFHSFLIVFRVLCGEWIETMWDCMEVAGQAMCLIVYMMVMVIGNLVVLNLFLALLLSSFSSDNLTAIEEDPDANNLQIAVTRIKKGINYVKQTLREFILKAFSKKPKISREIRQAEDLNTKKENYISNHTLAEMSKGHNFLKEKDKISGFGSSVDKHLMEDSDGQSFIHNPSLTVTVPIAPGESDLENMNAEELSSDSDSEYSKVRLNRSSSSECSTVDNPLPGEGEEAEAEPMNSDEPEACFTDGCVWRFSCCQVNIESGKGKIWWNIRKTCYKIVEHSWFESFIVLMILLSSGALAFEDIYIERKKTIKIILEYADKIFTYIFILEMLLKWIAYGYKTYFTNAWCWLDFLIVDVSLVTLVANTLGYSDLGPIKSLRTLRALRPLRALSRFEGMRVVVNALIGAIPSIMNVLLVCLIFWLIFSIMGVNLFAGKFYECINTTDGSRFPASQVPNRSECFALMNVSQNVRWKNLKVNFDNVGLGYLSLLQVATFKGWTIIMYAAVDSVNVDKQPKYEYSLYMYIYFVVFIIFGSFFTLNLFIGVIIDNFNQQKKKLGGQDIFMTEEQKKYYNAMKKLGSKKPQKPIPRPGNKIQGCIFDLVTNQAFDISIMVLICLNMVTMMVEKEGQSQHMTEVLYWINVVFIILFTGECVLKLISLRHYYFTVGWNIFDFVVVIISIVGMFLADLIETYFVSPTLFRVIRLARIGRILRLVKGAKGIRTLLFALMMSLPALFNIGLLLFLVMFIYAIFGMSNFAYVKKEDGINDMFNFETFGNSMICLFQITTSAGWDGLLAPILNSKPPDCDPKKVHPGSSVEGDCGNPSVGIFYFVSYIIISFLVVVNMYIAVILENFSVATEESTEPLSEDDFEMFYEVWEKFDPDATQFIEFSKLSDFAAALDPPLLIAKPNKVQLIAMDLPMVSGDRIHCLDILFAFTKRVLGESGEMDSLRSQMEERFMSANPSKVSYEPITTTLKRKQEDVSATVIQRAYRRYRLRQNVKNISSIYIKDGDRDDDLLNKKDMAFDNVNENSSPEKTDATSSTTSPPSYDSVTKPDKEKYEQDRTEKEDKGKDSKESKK

Sequence of Sodium channel protein type 5 subunit alpha (Q14524 whole entry): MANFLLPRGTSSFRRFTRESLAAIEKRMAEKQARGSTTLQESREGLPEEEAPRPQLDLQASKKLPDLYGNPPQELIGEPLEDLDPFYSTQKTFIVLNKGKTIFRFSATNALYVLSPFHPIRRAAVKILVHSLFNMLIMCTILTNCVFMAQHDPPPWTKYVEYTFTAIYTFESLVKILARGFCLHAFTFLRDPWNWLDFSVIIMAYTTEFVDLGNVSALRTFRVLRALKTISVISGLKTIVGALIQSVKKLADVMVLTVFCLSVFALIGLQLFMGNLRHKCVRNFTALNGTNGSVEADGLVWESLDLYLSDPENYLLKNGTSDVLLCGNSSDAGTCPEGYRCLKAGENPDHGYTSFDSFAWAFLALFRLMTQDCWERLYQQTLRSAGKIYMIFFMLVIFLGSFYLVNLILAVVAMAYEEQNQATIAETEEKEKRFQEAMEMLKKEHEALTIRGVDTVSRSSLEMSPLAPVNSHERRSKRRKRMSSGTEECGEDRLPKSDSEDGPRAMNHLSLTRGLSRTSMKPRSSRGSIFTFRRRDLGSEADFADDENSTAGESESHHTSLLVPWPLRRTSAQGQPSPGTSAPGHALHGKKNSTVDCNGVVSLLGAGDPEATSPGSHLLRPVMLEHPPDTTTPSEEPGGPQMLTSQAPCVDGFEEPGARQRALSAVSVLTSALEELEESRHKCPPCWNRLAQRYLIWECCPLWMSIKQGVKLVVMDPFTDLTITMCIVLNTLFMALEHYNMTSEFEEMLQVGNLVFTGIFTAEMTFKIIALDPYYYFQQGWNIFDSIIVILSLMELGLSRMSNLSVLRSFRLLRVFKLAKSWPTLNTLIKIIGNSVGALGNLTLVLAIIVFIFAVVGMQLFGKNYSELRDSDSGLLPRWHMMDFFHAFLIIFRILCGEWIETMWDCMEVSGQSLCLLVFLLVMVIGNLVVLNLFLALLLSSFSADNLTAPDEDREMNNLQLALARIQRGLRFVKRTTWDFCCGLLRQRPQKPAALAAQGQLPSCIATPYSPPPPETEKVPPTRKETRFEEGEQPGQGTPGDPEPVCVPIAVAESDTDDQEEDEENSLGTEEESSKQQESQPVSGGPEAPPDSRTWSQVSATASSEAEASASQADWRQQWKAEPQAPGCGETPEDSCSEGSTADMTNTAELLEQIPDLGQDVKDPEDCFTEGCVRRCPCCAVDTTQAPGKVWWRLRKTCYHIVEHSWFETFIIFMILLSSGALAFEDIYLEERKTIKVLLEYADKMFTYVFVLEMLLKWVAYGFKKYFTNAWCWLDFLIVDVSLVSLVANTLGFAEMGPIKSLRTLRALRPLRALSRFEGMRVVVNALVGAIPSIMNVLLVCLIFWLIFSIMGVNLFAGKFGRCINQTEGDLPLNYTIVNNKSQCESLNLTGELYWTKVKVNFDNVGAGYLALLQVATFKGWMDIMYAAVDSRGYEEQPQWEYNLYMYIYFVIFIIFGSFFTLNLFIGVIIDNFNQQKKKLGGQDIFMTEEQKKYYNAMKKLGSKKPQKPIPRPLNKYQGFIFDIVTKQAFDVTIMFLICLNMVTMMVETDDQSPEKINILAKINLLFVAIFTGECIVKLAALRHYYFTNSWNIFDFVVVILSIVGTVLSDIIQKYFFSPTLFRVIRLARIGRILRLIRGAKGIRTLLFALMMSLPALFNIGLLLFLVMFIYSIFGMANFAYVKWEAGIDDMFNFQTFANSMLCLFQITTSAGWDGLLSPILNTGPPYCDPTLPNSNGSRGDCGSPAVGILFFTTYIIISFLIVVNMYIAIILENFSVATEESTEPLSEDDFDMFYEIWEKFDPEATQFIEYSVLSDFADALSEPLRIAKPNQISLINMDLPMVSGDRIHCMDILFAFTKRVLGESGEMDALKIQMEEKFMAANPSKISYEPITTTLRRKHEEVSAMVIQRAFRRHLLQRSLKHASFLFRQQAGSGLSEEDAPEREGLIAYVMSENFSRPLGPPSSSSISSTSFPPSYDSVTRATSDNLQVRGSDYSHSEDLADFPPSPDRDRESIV

Compound: CC[C@H](C)[C@@H]1NC(=O)[C@@H]2CSSC[C@@H]3NC(=O)[C@H](C(C)C)NC(=O)[C@H](CC(C)C)NC(=O)[C@H](CC(N)=O)NC(=O)[C@@H]4CCCN4C(=O)[C@H](CCCNC(=N)N)NC(=O)[C@H](CSSC[C@H](NC(=O)[C@H](CC(=O)O)NC(=O)[C@@H](N)CCCCN)C(=O)N[C@@H](CC(C)C)C(=O)NCC(=O)N[C@@H](Cc4ccccc4)C(=O)N[C@@H](CCSC)C(=O)N[C@@H](CCCNC(=N)N)C(=O)N[C@@H](CCCCN)C(=O)N2)NC(=O)[C@H](CSSC[C@@H](C(=O)N[C@@H](CCCCN)C(=O)N[C@@H](Cc2ccc(O)cc2)C(=O)N[C@H](C(=O)N[C@@H](Cc2ccccc2)C(N)=O)C(C)C)NC(=O)[C@H](Cc2c[nH]c4ccccc24)NC(=O)[C@H](CCCCN)NC(=O)[C@H](Cc2cnc[nH]2)NC(=O)[C@H]([C@@H](C)O)NC(=O)[C@H](CCCNC(=N)N)NC(=O)[C@H](CO)NC3=O)NC(=O)[C@H](CCCCN)NC(=O)[C@H](CC(=O)O)NC(=O)[C@H](CC(N)=O)NC(=O)[C@H](CC(=O)O)NC(=O)[C@@H]2CCCN2C1=O
- IC50 [1]: > 5000 nM
- IC50 [2]: 120 nM

Compound: CC[C@H](C)[C@@H]1NC(=O)[C@@H]2CSSC[C@@H]3NC(=O)[C@H](C(C)C)NC(=O)[C@H](CC(C)C)NC(=O)[C@H](CC(N)=O)NC(=O)[C@@H]4CCCN4C(=O)[C@H](CCCNC(=N)N)NC(=O)[C@H](CSSC[C@H](NC(=O)[C@@H](N)CC(=O)O)C(=O)N[C@@H](CC(C)C)C(=O)NCC(=O)N[C@@H](Cc4ccccc4)C(=O)N[C@@H](CCSC)C(=O)N[C@@H](CCCNC(=N)N)C(=O)N[C@@H](CCCCN)C(=O)N2)NC(=O)[C@H](CSSC[C@@H](C(=O)N[C@@H](CCCCN)C(=O)N[C@@H](Cc2ccc(O)cc2)C(=O)N[C@H](C(=O)N[C@@H](Cc2ccccc2)C(N)=O)C(C)C)NC(=O)[C@H](Cc2c[nH]c4ccccc24)NC(=O)[C@H](CCCCN)NC(=O)[C@H](Cc2c[nH]cn2)NC(=O)[C@H]([C@@H](C)O)NC(=O)[C@H](CCCNC(=N)N)NC(=O)[C@H](CO)NC3=O)NC(=O)[C@H](CCCCN)NC(=O)[C@H](CC(=O)O)NC(=O)[C@H](CC(N)=O)NC(=O)[C@H](Cc2cccc3ccccc23)NC(=O)[C@@H]2CCCN2C1=O (H-DCLGFMRKCIP[1Nal]NDKCCRPNLVCSRTHKWCKYVF-NH2; disulfide 2-17, 9-23, 16-30)
- IC50 [1]: > 5000 nM
- IC50 [2]: 100 nM

Compound: CC[C@H](C)[C@@H]1NC(=O)[C@@H]2CSSC[C@@H]3NC(=O)[C@H](C(C)C)NC(=O)[C@H](CC(C)C)NC(=O)[C@H](CCCCN)NC(=O)[C@@H]4CCCN4C(=O)[C@H](CCCNC(=N)N)NC(=O)[C@H](CSSC[C@H](NC(=O)[C@@H](N)CC(=O)O)C(=O)N[C@@H](CC(C)C)C(=O)NCC(=O)N[C@@H](Cc4ccccc4)C(=O)N[C@@H](CCSC)C(=O)N[C@@H](CCCNC(=N)N)C(=O)N[C@@H](CCCCN)C(=O)N2)NC(=O)[C@H](CSSC[C@@H](C(=O)N[C@@H](CCCCN)C(=O)N[C@@H](Cc2ccc(O)cc2)C(=O)N[C@H](C(=O)N[C@@H](Cc2ccccc2)C(N)=O)C(C)C)NC(=O)[C@H](Cc2c[nH]c4ccccc24)NC(=O)[C@H](CCCCN)NC(=O)[C@H](Cc2cnc[nH]2)NC(=O)[C@H]([C@@H](C)O)NC(=O)[C@H](CCCNC(=N)N)NC(=O)[C@H](CO)NC3=O)NC(=O)[C@H](CCCCN)NC(=O)[C@H](CC(=O)O)NC(=O)[C@H](CC(N)=O)NC(=O)[C@H](CC(=O)O)NC(=O)[C@@H]2CCCN2C1=O (H-DCLGFMRKCIPDNDKCCRPKLVCSRTHKWCKYVF-NH2; disulfide 2-17, 9-23, 16-30)
- IC50 [1]: > 5000 nM
- IC50 [2]: 630 nM

Compound: CC[C@H](C)[C@@H]1NC(=O)[C@@H]2CSSC[C@@H]3NC(=O)[C@H](C(C)C)NC(=O)[C@H](CC(C)C)NC(=O)[C@H](CC(N)=O)NC(=O)[C@@H]4CCCN4C(=O)[C@H](CCCNC(=N)N)NC(=O)[C@H](CSSC[C@H](NC(=O)[C@@H](N)CC(=O)O)C(=O)N[C@@H](CC(C)C)C(=O)NCC(=O)N[C@@H](Cc4ccccc4)C(=O)N[C@@H](CCSC)C(=O)N[C@@H](CCCNC(=N)N)C(=O)N[C@@H](CCCCN)C(=O)N2)NC(=O)[C@H](CSSC[C@@H](C(=O)N[C@@H](CCCCN)C(=O)N[C@@H](Cc2ccc(O)cc2)C(=O)N[C@@H](CCCCN)C(=O)N[C@@H](Cc2ccccc2)C(N)=O)NC(=O)[C@H](Cc2c[nH]c4ccccc24)NC(=O)[C@H](CCCCN)NC(=O)[C@H](Cc2cnc[nH]2)NC(=O)[C@H]([C@@H](C)O)NC(=O)[C@H](CCCNC(=N)N)NC(=O)[C@H](CO)NC3=O)NC(=O)[C@H](CCCCN)NC(=O)[C@H](CC(=O)O)NC(=O)[C@H](CC(N)=O)NC(=O)[C@H](CC(=O)O)NC(=O)[C@@H]2CCCN2C1=O (H-DCLGFMRKCIPDNDKCCRPNLVCSRTHKWCKYKF-NH2; disulfide 2-17, 9-23, 16-30)
- IC50 [1]: > 5000 nM
- IC50 [2]: 50 nM

Compound: CC[C@H](C)[C@@H]1NC(=O)[C@@H]2CSSC[C@@H]3NC(=O)[C@H](C(C)C)NC(=O)[C@H](CC(C)C)NC(=O)[C@H](CC(N)=O)NC(=O)[C@@H]4CCCN4C(=O)[C@H](CCCNC(=N)N)NC(=O)[C@H](CSSC[C@H](NC(=O)[C@@H](N)CC(=O)O)C(=O)N[C@@H](CC(C)C)C(=O)NCC(=O)N[C@@H](Cc4ccccc4)C(=O)N[C@@H](CCSC)C(=O)N[C@@H](CCCNC(=N)N)C(=O)N[C@@H](CCCCN)C(=O)N2)NC(=O)[C@H](CSSC[C@@H](C(=O)N[C@@H](CCCCN)C(=O)N[C@@H](Cc2ccc(O)cc2)C(=O)N[C@H](C(=O)N[C@@H](Cc2ccccc2)C(N)=O)C(C)C)NC(=O)[C@H](Cc2c[nH]c4ccccc24)NC(=O)[C@H](CCCCN)NC(=O)[C@H](Cc2cnc[nH]2)NC(=O)[C@H]([C@@H](C)O)NC(=O)[C@H](CCCNC(=N)N)NC(=O)[C@H](CO)NC3=O)NC(=O)[C@H](CCCNC(=N)N)NC(=O)[C@H](CC(=O)O)NC(=O)[C@H](CC(N)=O)NC(=O)[C@H](CC(=O)O)NC(=O)[C@@H]2CCCN2C1=O (H-DCLGFMRKCIPDNDRCCRPNLVCSRTHKWCKYVF-NH2; disulfide 2-17, 9-23, 16-30)
- IC50 [1]: > 5000 nM
- IC50 [2]: 220 nM

Compound: CC[C@H](C)[C@@H]1NC(=O)[C@H]2CSSC[C@H]3NC(=O)[C@H](C(C)C)NC(=O)[C@H](CC(C)C)NC(=O)[C@H](CC(N)=O)NC(=O)[C@@H]4CCCN4C(=O)[C@H](CCCNC(=N)N)NC(=O)[C@H](CSSC[C@H](NC(=O)[C@@H](N)CC(=O)O)C(=O)N[C@@H](CC(C)C)C(=O)NCC(=O)N[C@@H](Cc4ccccc4)C(=O)N[C@@H](CCSC)C(=O)N[C@@H](CCCNC(=N)N)C(=O)N[C@@H](CCCCN)C(=O)N2)NC(=O)[C@@H](CSSC[C@@H](C(=O)N[C@@H](CCCCN)C(=O)N[C@@H](Cc2ccc(O)cc2)C(=O)N[C@H](C(=O)N[C@@H](Cc2ccccc2)C(N)=O)C(C)C)NC(=O)[C@H](Cc2c[nH]c4ccccc24)NC(=O)[C@H](CCCCN)NC(=O)[C@H](C)NC(=O)[C@H]([C@@H](C)O)NC(=O)[C@H](CCCNC(=N)N)NC(=O)[C@H](CO)NC3=O)NC(=O)[C@H](CCCCN)NC(=O)[C@H](CC(=O)O)NC(=O)[C@H](CC(N)=O)NC(=O)[C@H](CC(=O)O)NC(=O)[C@@H]2CCCN2C1=O
- IC50 [1]: > 5000 nM
- IC50 [2]: 970 nM

Compound: CC[C@H](C)[C@@H]1NC(=O)[C@@H]2CSSC[C@@H]3NC(=O)[C@H](C(C)C)NC(=O)[C@H](CC(C)C)NC(=O)[C@H](CC(N)=O)NC(=O)[C@@H]4CCCN4C(=O)[C@H](CCCNC(=N)N)NC(=O)[C@H](CSSC[C@H](NC(=O)[C@@H](N)CC(=O)O)C(=O)N[C@@H](CC(C)C)C(=O)NCC(=O)N[C@@H](Cc4ccccc4)C(=O)N[C@@H](CCSC)C(=O)N[C@@H](CCCNC(=N)N)C(=O)N[C@@H](CCCCN)C(=O)N2)NC(=O)[C@H](CSSC[C@@H](C(=O)N[C@@H](CCCCN)C(=O)N[C@@H](Cc2ccc(O)cc2)C(=O)N[C@H](C(=O)N[C@@H](Cc2ccccc2)C(=O)N[C@@H](CCCNC(=N)N)C(N)=O)C(C)C)NC(=O)[C@H](Cc2c[nH]c4ccccc24)NC(=O)[C@H](CCCCN)NC(=O)[C@H](Cc2cnc[nH]2)NC(=O)[C@H]([C@@H](C)O)NC(=O)[C@H](CCCNC(=N)N)NC(=O)[C@H](CO)NC3=O)NC(=O)[C@H](CCCCN)NC(=O)[C@H](CC(=O)O)NC(=O)[C@H](CC(N)=O)NC(=O)[C@H](CC(=O)O)NC(=O)[C@@H]2CCCN2C1=O
- IC50 [1]: > 5000 nM
- IC50 [2]: 130 nM

Compound: CC[C@H](C)[C@@H]1NC(=O)[C@@H]2CSSC[C@@H]3NC(=O)[C@H](C(C)C)NC(=O)[C@H](CC(C)C)NC(=O)[C@H](CC(N)=O)NC(=O)[C@@H]4CCCN4C(=O)[C@H](CCCNC(=N)N)NC(=O)[C@H](CSSC[C@H](NC(=O)[C@@H](N)CC(=O)O)C(=O)N[C@@H](CC(C)C)C(=O)NCC(=O)N[C@@H](Cc4ccccc4)C(=O)N[C@@H](CCSC)C(=O)N[C@@H](CCCNC(=N)N)C(=O)N[C@@H](CCCCN)C(=O)N2)NC(=O)[C@H](CSSC[C@@H](C(=O)N[C@@H](CCCCN)C(=O)N[C@@H](Cc2ccc(O)cc2)C(=O)N[C@H](C(=O)N[C@@H](Cc2ccccc2)C(N)=O)C(C)C)NC(=O)[C@H](Cc2c[nH]c4ccccc24)NC(=O)[C@H](CCCCN)NC(=O)[C@H](CCCNC(=N)N)NC(=O)[C@H]([C@@H](C)O)NC(=O)[C@H](CCCNC(=N)N)NC(=O)[C@H](CO)NC3=O)NC(=O)[C@H](CCCCN)NC(=O)[C@H](CC(=O)O)NC(=O)[C@H](CC(N)=O)NC(=O)[C@H](CC(=O)O)NC(=O)[C@@H]2CCCN2C1=O (H-DCLGFMRKCIPDNDKCCRPNLVCSRTRKWCKYVF-NH2; disulfide 2-17, 9-23, 16-30)
- IC50 [1]: > 5000 nM
- IC50 [2]: 450 nM
